An excerpt weighted towards active compounds, which were near 2.4% of everything screened.
rRNA inh HTS: inhibitors of bacterial rRNA selective over humanized ribosomes. 350,000 compounds, 1.6% hits. AID 720706. E. coli WT GFP vs humanized-ribosome RFP mutants, fluorescence, 24 h; active compounds read low; DMSO median 0, no signal -100. GFP signal change (wild-type ribosome), % (concentration not given with the values);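 active = significant combined selectivity score with lowered wild-type GFP, culture density cut under 30%, mutant RFP and density less affected; inactive = any of these conditions unmet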
ERAP1 inh: ERAP1 (human) enzyme inhibition | Q9NZ08 | recombinant ERAP1, Leu-AMC fluorescence, 60 min | inhibition, % at 10.7 µM | 340,000 compounds, 0.15% hits | AID 652197;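 active = mean replicate inhibition of at least 30%, or all replicates individually reaching that 30% level; inactive = mean below 30% and not every replicate reaching it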
PGC1a acetyl inh: modulators of PGC1a acetylation; U2OS PGC1a acetylation, AlphaScreen anti-acetyl-lysine; with virally co-expressed GCN5 acetyltransferase; inhibition, % at 15.6 µM; 350,000 compounds, 0.17% hits;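 active = every replicate shows inhibition of at least 40%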
Casp6 inh: inhibitors of human caspase-6; P55212; purified caspase-6, Z-VEID-R110 cleavage fluorescence; inhibition, % at 12.5 µM; 350,000 compounds, 0.53% hits;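 active = mean inhibition across replicates at least about 35%, with every replicate also reaching that limit, limit read from the data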
Target sequence (P55212 24-179 limits assumed): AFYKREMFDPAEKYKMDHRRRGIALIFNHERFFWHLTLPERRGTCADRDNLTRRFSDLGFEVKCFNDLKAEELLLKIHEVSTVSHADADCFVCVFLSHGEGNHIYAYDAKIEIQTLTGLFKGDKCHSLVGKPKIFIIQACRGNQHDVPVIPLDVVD
Target sequence (P55212 194-293 limits assumed): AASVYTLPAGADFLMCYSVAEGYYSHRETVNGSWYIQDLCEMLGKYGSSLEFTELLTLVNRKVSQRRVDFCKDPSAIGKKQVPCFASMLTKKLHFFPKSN
S100A4 MyoIIA: blocks human S100A4 binding to myosin IIA peptide. P26447. S100A4/TAMRA-MyoIIA peptide fluorescence polarization. inhibition, % at 10.7 µM. 360,000 compounds, 0.14% hits;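 active = mean inhibition of at least 70% across replicates, with every replicate also reaching that level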
Target sequence (P26447 whole entry, looked up): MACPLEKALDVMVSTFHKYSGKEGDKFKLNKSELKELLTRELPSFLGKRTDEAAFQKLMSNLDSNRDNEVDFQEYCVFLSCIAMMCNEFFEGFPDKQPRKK
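Test system: S100A4 monomer protein. Medium: HEPES buffer with Ca2+, pH 7.2. Reagent: fluorescent myosin IIA peptide, 5 nM. Compound dosing: single-point compound testing. Timing: 5 min between mix addition and reading. Benchmarks: DMSO neutral and TFP positive wells.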
ARNT TACC3 PPI: ARNT/TACC3 interaction disruption. Q9Y6A5. AlphaScreen His-ARNT PAS-B/GST-TACC3 binding, luminescence; TACC3 fragment carries E629A point mutation. inhibition, % at 9.99 µM. 390,000 compounds, 0.66% hits. AID 623870;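 active = mean inhibition of replicates at least 50% and at least half of replicates each reaching 50%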
Hits are given with their value; . = inactive; ? = inconclusive; / = not tested or not shown.

SMILES | rRNA inh HTS | ERAP1 inh | PGC1a acetyl inh | Casp6 inh | S100A4 MyoIIA | ARNT TACC3 PPI
Cc1cc(C)n(Cc2ccc(NC(=O)c3nn(C)cc3[N+](=O)[O-])cc2)n1 | / | / | . | / | / | .
C[C@@H]1CCCCO[C@H](CN(C)C)[C@H](C)CN([C@H](C)CO)C(=O)c2cc(NS(=O)(=O)c3cn(C)cn3)ccc2O1 | . | . | . | . | . | .
C[C@@H]1CN([C@H](C)CO)C(=O)Cc2cc(NC(=O)CCC(F)(F)F)ccc2O[C@@H]1CN(C)Cc1ccc2c(c1)OCO2 | . | / | . | / | / | /
C[C@@H]1CN([C@H](C)CO)C(=O)Cc2cc(NS(=O)(=O)c3cccs3)ccc2O[C@@H]1CN(C)C(=O)NC1CCCCC1 | . | . | . | . | . | .
O=C(NC(C(=O)N/N=C/c1cc([N+](=O)[O-])ccc1O)c1n[nH]c(=O)c2ccccc12)c1ccccc1 (stereo not drawn) | . | . | / | . | . | 68
Cc1cccc2nc(-c3cccnc3)c(NCCC(C)C)n12 | . | . | . | . | . | .
C/C(=N\NC(=O)c1cc(O)ccc1O)c1cccc(NC(=O)c2cccc(Cl)c2)c1 | . | . | . | 39 | . | .
C[C@H]1CCCCO[C@@H](CN(C)C(=O)Nc2ccc(C(F)(F)F)cc2)[C@@H](C)CN([C@@H](C)CO)C(=O)c2cc(NC(=O)Nc3ccccc3)ccc2O1 | . | . | . | . | . | .
CO[C@H]1CC[C@@H]2CCOc3ccc(C#N)cc3C(=O)N(C)[C@@H](C)C(=O)N(C)C[C@H]1O2 | . | . | / | . | . | .
O=C(Nc1nnc(C2=COCCO2)o1)c1ccc(Cl)cc1 | . | . | / | . | . | 52
CCOc1ccc(NC(=O)CN(C)C(=O)c2sc3ccccc3c2Cl)cc1OCC | -29 | . | / | . | . | .
CC[C@H](C)/C=C(C)/C=C/c1cc2c(cn1)C(=O)[C@@](C)(OC(C)=O)C(O)=C2Cl | / | . | . | 51 | . | /
COc1ccc(CCNc2nc(-c3ccccn3)cs2)cc1OC | . | . | / | . | . | 65
O=C(NC(C(=O)N/N=C/c1cccc2ccccc12)c1n[nH]c(=O)c2ccccc12)c1ccccc1 (stereo not drawn) | / | / | . | / | / | .
COCCN=c1scc(-c2cccs2)n1/N=C/c1ccc(O)c(O)c1O | . | . | / | . | . | 63.6
COc1cccc(S(=O)(=O)N2CC[C@@H]3[C@@H](CO)Nc4ccc(C#Cc5ccccc5)cc4[C@@H]32)c1 | . | . | . | . | 102.8 | .
CC1(C)Oc2ccc3ccc(=O)oc3c2-c2cnoc21 | . | 56.5 | . | . | . | /
CCc1noc(C)c1C(=O)Nc1ccc(S(=O)(=O)N2CCCC(C)C2)cc1 (stereo not drawn) | . | . | . | 42.0 | . | .
COCC(=O)Nc1ccc2c(c1)C(=O)N(C)C[C@@H](OC)[C@@H](C)CN(Cc1ccccc1)[C@H](C)CO2 | . | . | . | . | . | .
C[C@@H]1CCCCO[C@@H](CN(C)C(=O)C2CCCCC2)[C@@H](C)CN([C@H](C)CO)C(=O)c2cc(NC(=O)CCCCCC(=O)Nc3ccccc3N)ccc2O1 | . | . | . | . | 103 | .
CCOC(=O)c1[nH]c2ccc(Br)cc2c1NC(=O)CCN1CCOCC1 | . | 33.6 | . | . | . | .
N#CCSc1ncnc2ccccc12 | . | . | / | / | . | .
OC[C@H]1[C@H](c2ccc(-c3ccccc3F)cc2)[C@H]2CN(Cc3cccnc3)CCCCN21 | . | . | . | 47 | . | .
O=C(c1ccccn1)N1CC[C@@H]2[C@@H](CO)Nc3ccc(Br)cc3[C@@H]21 | . | . | . | . | . | .
COc1ccc(OC)c(NC(=O)Nc2ccc(O)c3ccccc23)c1 | / | . | . | 54 | . | .
SMILES | rRNA inh HTS | ERAP1 inh | PGC1a acetyl inh | Casp6 inh | S100A4 MyoIIA | ARNT TACC3 PPI
O=C(O)c1ccc(N2C(=O)CC(N3CCN(c4cccc(Cl)c4)CC3)C2=O)cc1 (stereo not drawn) | . | . | . | . | . | .
Cc1nc(SCc2ccccc2)c2ccsc2n1 | . | . | . | . | . | .
COc1ccccc1C(NC(C)=O)c1cc(Cl)c2cccnc2c1O (stereo not drawn) | . | . | 46 | . | . | .
CC(C)NC(=O)c1ccccc1NC(=O)C1CC(=O)N(C(C)C)C1 (stereo not drawn) | . | . | . | . | . | .
COc1cccc(NC(=O)N(C)C[C@H]2Oc3ncc(C4=CCCCC4)cc3C(=O)N([C@H](C)CO)C[C@@H]2C)c1 | . | . | . | . | . | .
S=C(NCCN1CCOCC1)Nc1ccc(-c2nc3ccccc3[nH]2)cc1 | -23.8 | . | . | . | . | .
O=C(/C(=C(\[O-])c1ccccc1)[n+]1ccc2ccccc2c1)c1ccccc1 | / | / | / | / | / | 49.8
CN(C)S(=O)(=O)c1cccc(NC(=O)c2n[nH]c(=O)c3ccccc23)c1 | -26 | . | . | . | . | .
COc1ccc(/C=N/Nc2nnc(C)n2N)cc1OC(C)=O | . | . | . | . | . | .
COc1ccc2c(c1)CCc1c(C(=O)NC3CCCCC3)noc1-2 | / | / | . | / | / | 46
CN1c2ccc(-c3ccc(F)cc3)cc2[C@@H]2[C@@H](CCN2C(=O)c2ccc(F)cc2)[C@H]1CO | . | . | . | . | . | /
CCc1ccccc1NC1=CC(=O)CC(C)(C)C1 | . | . | . | . | . | .
CCC(=O)N1[C@H](CO)[C@H](c2ccc(C3=CCCC3)cc2)[C@H]1CNC(=O)CN(C)C | . | / | . | / | / | .
CCCCNC(=O)c1ccc(CS(=O)(=O)c2ccccc2OC)o1 | . | . | 44 | . | . | .
O=C(C[C@@H]1C[C@H]2c3cc(NC(=O)NC4CCCC4)ccc3O[C@H]2[C@H](CO)O1)NCc1ccccc1F | . | . | . | . | . | .
O=c1cc[nH]c2c(Cl)cccc12 | . | . | / | . | ? | .
Cc1cccc(N(C(=O)Nc2ccc(Cl)cc2)C2=NCC(C)S2)n1 (stereo not drawn) | -28.7 | . | . | . | . | .
CC(C)NC(=O)Nc1ccc2c(c1)C(=O)N([C@@H](C)CO)C[C@@H](C)[C@@H](CN(C)C(=O)C1CCCCC1)OCCCC[C@H](C)O2 | . | . | . | . | . | .
CC1CCC2C(=O)N(c3ccc(C(=O)Oc4cccc5cccnc45)cc3)C(=O)C2C1 (stereo not drawn) | / | / | / | / | / | 49
C[C@@H]1CN([C@@H](C)CO)S(=O)(=O)c2ccc(C#CCN(C)C)cc2O[C@@H]1CN(C)C | . | . | . | . | . | .
Cc1cccc(-c2n[nH]c(=S)n2/N=C/c2cccs2)c1 | -22 | . | . | . | . | /
COc1ccc(N/N=C(\C#N)C(=O)NCCc2ccc(OC)c(OC)c2)cc1 | -38 | . | . | . | . | .
CCc1cccc(NC(=O)CCc2c(C)nn(-c3ccc(N4CCCCC4)nn3)c2C)c1 | -32.3 | . | . | . | . | .
CCCCCCCC/C=C\CCCCCCCC(=O)O | / | . | . | . | . | .
CN1c2ccc(C#Cc3cccc(F)c3)cc2[C@H]2[C@H](CCN2S(=O)(=O)c2ccccc2F)[C@@H]1CO | . | . | . | . | . | .

High-throughput results: PubChem BioAssay, Broad Institute
